# Laboratory results taken from ChEMBL document CHEMBL1135464, “3-Aryl-2-quinolone derivatives: synthesis and characterization of in vitro and in vivo antitumor effects with emphasis on a new therapeutical target connected with cell migration” (J Med Chem, 2002).
# Calls of active or inactive are those of the source. No cut-off for these calls is given here.
# Key:
# HCT-15 [1] = test: (§1) Cytotoxicity against HCT-15 colon cell line using MTT colorimetric assay; NE is no effect at 1x 10 E-5; format: functional, cell-based; conditions: Homo sapiens
# How it was run: (§2)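 Human tumour lines from ATCC were grown at 37 °C in sealed dishes in MEM with 5% FCS. Cells were seeded at 40000 cells/mL in 96-well plates and left 24 h to plate. Each drug was then tested at six concentrations from 10^-5 to 10^-9 M. Growth was read by colorimetric MTT assay.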
# PC-3 [2] = test: (§3) Cytotoxicity against prostate cell line PC-3 using MTT colorimetric assay; NE is no effect at 1x 10 E-5; format: functional, cell-based; conditions: Homo sapiens; how it was run: as §2
# T-24 [3] = test: (§4) Cytotoxicity against T24 bladder cell lines using MTT colorimetric assay; NE is no effect at 1x 10 E-5; format: functional, cell-based; conditions: Homo sapiens; how it was run: as §2
# LoVo [4] = test: (§5) Cytotoxicity against LoVo colon cell line using MTT colorimetric assay; NE is no effect at 1x 10 E-5; format: functional, cell-based; conditions: Homo sapiens; how it was run: as §2
# A549 [5] = test: (§6) Cytotoxicity against A549 nonsmall lung cell line using MTT colorimetric assay; NE is no effect at 1x 10 E-5; format: functional, cell-based; conditions: Homo sapiens; how it was run: as §2
# A 172 [6] = test: (§7) Cytotoxicity against A-172 glioblastomas using MTT colorimetric assay; NE is no effect at 1x 10 E-5; format: functional, cell-based; conditions: Homo sapiens; how it was run: as §2
# [7] = Evaluated in vivo for maximum tolerated dose and found to be nontoxic; format: ADME, organism-based
# MCF7 [8] = test: (§8) Cytotoxicity against Breast cancer cell line MCF-7 using MTT colorimetric assay; NE is no effect at 1x 10 E-5; format: functional, cell-based; conditions: Homo sapiens; how it was run: as §2
# T47D [9] = test: (§9) Cytotoxicity against Breast cancer cell line T-47D using MTT colorimetric assay; NE is no effect at 1x 10 E-5; format: functional, cell-based; conditions: Homo sapiens; how it was run: as §2
# U373 MG [10] = test: (§10) Cytotoxicity against U-373 MG glioblastomas using MTT colorimetric assay; NE is no effect at 1x 10 E-5; format: functional, cell-based; conditions: Homo sapiens; U-373MG ATCC; how it was run: as §2
# U-87 MG [11] = test: (§11) Cytotoxicity against U-87 MG glioblastomas using MTT colorimetric assay; NE is no effect at 1x 10 E-5; format: functional, cell-based; conditions: Homo sapiens; U-87MG ATCC; how it was run: as §2
# J82 [12] = test: (§12) Cytotoxicity against J82 bladder cell lines using MTT colorimetric assay; NE is no effect at 1x 10 E-5; format: functional, cell-based; conditions: Homo sapiens; how it was run: as §2
# A-427 [13] = test: (§13) Cytotoxicity against A-427 nonsmall lung cell line using MTT colorimetric assay; NE is no effect at 1x 10 E-5; format: functional, cell-based; conditions: Homo sapiens; how it was run: as §2
# A-427 [14] = test: Cytotoxicity against A-427 nonsmall lung cell line using MTT colorimetric assay; format: functional, cell-based; conditions: Homo sapiens; how it was run: as §2
# A549 [15] = test: Cytotoxicity against A549 nonsmall lung cell line using MTT colorimetric assay; format: functional, cell-based; conditions: Homo sapiens; how it was run: as §2
# T47D [16] = test: Cytotoxicity against Breast cancer cell line T-47D using MTT colorimetric assay; format: functional, cell-based; conditions: Homo sapiens; how it was run: as §2
# T-24 [17] = test: Cytotoxicity against T24 bladder cell lines using MTT colorimetric assay; format: functional, cell-based; conditions: Homo sapiens; how it was run: as §2
# U373 MG [18] = test: Cytotoxicity against U-373 MG glioblastomas using MTT colorimetric assay; format: functional, cell-based, U-373MG ATCC; conditions: Homo sapiens; how it was run: as §2
# A 172 [19] = test: Cytotoxicity against A-172 glioblastomas using MTT colorimetric assay; format: functional, cell-based; conditions: Homo sapiens; how it was run: as §2
# J82 [20] = test: Cytotoxicity against J82 bladder cell lines using MTT colorimetric assay; format: functional, cell-based; conditions: Homo sapiens; how it was run: as §2
# MCF7 [21] = test: Cytotoxicity against Breast cancer cell line MCF-7 using MTT colorimetric assay at 1x 10 E-5; format: functional, cell-based; conditions: Homo sapiens; how it was run: as §2
# U-87 MG [22] = test: Cytotoxicity against U-87 MG glioblastomas using MTT colorimetric assay; format: functional, cell-based, U-87MG ATCC; conditions: Homo sapiens; how it was run: as §2
# LoVo [23] = test: Cytotoxicity measured on LoVo colon cell line using MTT colorimetric assay; format: functional, cell-based; conditions: Homo sapiens; how it was run: as §2
# HCT-15 [24] = test: Cytotoxicity against HCT-15 colon cell line using MTT colorimetric assay; format: functional, cell-based; conditions: Homo sapiens; how it was run: as §2
# PC-3 [25] = test: Cytotoxicity against prostate cell line PC-3 using MTT colorimetric assay; format: functional, cell-based; conditions: Homo sapiens; how it was run: as §2
# Mus musculus [26] = test: Evaluated in vivo for maximum tolerated dose (MTD/4) with Doxorubicin (DOX) using MXT mouse mammary adenocarcinoma model; format: functional
# How it was run: (§14)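 MXT-HS hormone-sensitive mammary adenocarcinoma maintained by monthly s.c. transplantation in 6-week-old female B6D2F1 mice. Doses are set as fractions of the MTD. Drugs given i.p.; ETO and DOX 9 times, the quinolone 20 times. Nine mice per group. Tumor area (mm2) is the product of the two largest perpendicular caliper diameters, measured weekly. Mean ± SEM; Mann-Whitney test.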
# Mus musculus [27] = test: Evaluated in vivo for maximum tolerated dose (MTD/2) with Doxorubicin (DOX) using MXT mouse mammary adenocarcinoma model; format: functional; how it was run: as §14
# MCF7 [28] = test: Cytotoxicity against Breast cancer cell line MCF-7 using MTT colorimetric assay; format: functional, cell-based; conditions: Homo sapiens; how it was run: as §2
# Mus musculus [29] = test: Evaluated in vivo for maximum tolerated dose (MTD/4) using MXT mouse mammary adenocarcinoma model
# LoVo [30] = test: as §5; format: functional, cell-based, Homo sapiens; how it was run: as §2
# J82 [31] = test: as §12; format: functional, cell-based, Homo sapiens; how it was run: as §2
# PC-3 [32] = test: as §3; format: functional, cell-based, Homo sapiens; how it was run: as §2
# U373 MG [33] = test: as §10; format: functional, cell-based, Homo sapiens; conditions: u-373mg atcc; how it was run: as §2
# A-427 [34] = test: as §13; format: functional, cell-based, Homo sapiens; how it was run: as §2
# T47D [35] = test: as §9; format: functional, cell-based, Homo sapiens; how it was run: as §2
# T-24 [36] = test: as §4; format: functional, cell-based, Homo sapiens; how it was run: as §2
# U-87 MG [37] = test: as §11; format: functional, cell-based, Homo sapiens; conditions: u-87mg atcc; how it was run: as §2
# HCT-15 [38] = test: as §1; format: functional, cell-based, Homo sapiens; how it was run: as §2
# A549 [39] = test: as §6; format: functional, cell-based, Homo sapiens; how it was run: as §2
# MCF7 [40] = test: as §8; format: functional, cell-based, Homo sapiens; how it was run: as §2
# A 172 [41] = test: as §7; format: functional, cell-based, Homo sapiens; how it was run: as §2
# J82 [42] = test: Cytotoxicity against J82 bladder cell lines using MTT colorimetric assay at 1x 10 E-5; format: functional, cell-based; conditions: Homo sapiens; how it was run: as §2
SMILES,MTD [7] [mg/kg],IC50 (A-427 [14]) [µM],IC50 (A549 [15]) [µM],IC50 (T47D [16]) [µM],IC50 (T-24 [17]) [µM],IC50 (U373 MG [18]) [µM],IC50 (A 172 [19]) [µM],IC50 (J82 [20]) [µM],IC50 (U-87 MG [22]) [µM],IC50 (LoVo [23]) [µM],IC50 (HCT-15 [24]) [µM],IC50 (PC-3 [25]) [µM],IC50 (MCF7 [28]) [µM],other results
COc1ccc(-c2cc3c(OC)cc(OC)cc3nc2S)cc1,160,–,–,–,–,–,–,–,–,–,–,–,–,Cytotoxicity (HCT-15 [1]): inactive; Cytotoxicity (PC-3 [2]): inactive; Cytotoxicity (T-24 [3]): inactive; Cytotoxicity (LoVo [4]): inactive; Cytotoxicity (A549 [5]): inactive; Cytotoxicity (A 172 [6]): inactive; Cytotoxicity (MCF7 [8]): inactive; Cytotoxicity (T47D [9]): inactive; Cytotoxicity (U373 MG [10]): inactive; Cytotoxicity (U-87 MG [11]): inactive; Cytotoxicity (J82 [12]): inactive; Cytotoxicity (A-427 [13]): inactive
CCN(CC)C(=O)Cn1c(=O)c(-c2ccc(OC)cc2)cc2c(OC)cc(OC)cc21,160,> 10,> 10,> 10,> 10,> 10,> 10,> 10,> 10,> 10,> 10,> 10,–,IC50 (MCF7 [21]): > 10 µM
COc1ccc(-c2cc3c(OC)cc(OC)cc3n(CCc3nnn[nH]3)c2=O)cc1,160,> 10,> 10,> 10,> 10,> 10,> 10,> 10,> 10,> 10,> 10,> 10,> 10,MTD/4 (Mus musculus [26]): 40 mg/kg; MTD/2 (Mus musculus [27]): 80 mg/kg; MTD/8 (Mus musculus [29]): 20 mg/kg
COc1ccc(-c2cc3c(OC)cc(OC)cc3n(CCCN(C)C)c2=O)cc1,160,–,–,–,–,–,–,–,–,–,–,–,–,IC50 (LoVo [30]): No effect; IC50 (J82 [31]): No effect; IC50 (PC-3 [32]): No effect; IC50 (U373 MG [33]): No effect; IC50 (A-427 [34]): No effect; IC50 (T47D [35]): No effect; IC50 (T-24 [36]): No effect; IC50 (U-87 MG [37]): No effect; IC50 (HCT-15 [38]): No effect; IC50 (A549 [39]): No effect; IC50 (MCF7 [40]): No effect; IC50 (A 172 [41]): No effect
COc1ccc(-c2cc3c(OC)cc(OC)cc3n(CCC(=O)OCc3ccccc3)c2=O)cc1,160,> 10,> 10,> 10,> 10,> 10,> 10,–,> 10,> 10,> 10,> 10,> 10,IC50 (J82 [42]): > 10 µM
